MT stabilizer: stabilizes microtubules in HeLa cells; HeLa tubulin immunostaining HCS, 24 h; share of cells brighter than vehicle mean+2SD; % tubulin-high responders, % at 10 µM; 200,000 tested, 0.83% active; AID 2205;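 active = plate Z-score above 3 for both tubulin-high and condensed-nucleus cell shares, with cell loss under 80%, at 10 µM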;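 also: anti alpha tubulin signal scored within the nucleus-defined area of each cell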
Dynein transport: dynein cargo transport inhibition. 3617.4 mouse cells, GR-EGFP nuclear translocation imaging; test concentration mostly 20 µM; stimulated with dexamethasone, 1 µM; hits give low values. 220,000 tested, 0.47% active. z-score, hits read low. AID 1381;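 active = plate z-score of nuclear minus cytoplasmic receptor signal below a set negative limit, without overly bright fluorescence or cell loss, cut at about -3.5 in these data, passing the limit was not always enough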;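 also: z-score of nuclear minus cytoplasmic ring GR-EGFP intensity difference per well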
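Medium: Induction medium lacking tetracycline, stripped serum | Probe or stimulus: 1.0 µM final dexamethasone stimulus | Schedule: 48 h induction, then 1 h compound, then 30 min agonist, 37 °C | Signal: Automated 10x imaging of fixed Hoechst-stained cells | Evaluation: Per-cell GR-EGFP intensity, nucleus versus surrounding cytoplasmic ring, well-averaged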
L major viab: inhibitors of Leishmania major promastigote growth; inhibition, % at 10 µM; Leishmania major promastigotes, resazurin fluorescence viability; 200,000 tested, 9% active; in the data active = inhibition above about 50%;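 also: promastigotes grown with compound for 44 hours at 28 °C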
Autophagy mod: alters autophagy in cells; MEF GFP-LC3 puncta imaging; test concentration mostly 10 µM; calls only at 10 µM (by protocol); 190,000 tested, 0.98% active; AID 463193;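 active = percentage of spot-positive cells more than 3 SD above its plate mean, without a fluorescence outlier flag or 80% toxicity; inconclusive = no clear call, values can overlap the other calls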
bCat nuc transl: alters nuclear translocation of beta-catenin in HeLa cells | immunofluorescence imaging | nuclear translocation activity, % at 5 µM | 190,000 tested, 0.3% active | AID 1665;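 active = nuclear translocation activity above 50% at 5 µM, with a well cell count of 50 or more; inconclusive = wells under 50 cells across six images, flagged as toxic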;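 also: per-cell ratio of nuclear to cytoplasmic median beta-catenin stain intensity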
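Test system: human HeLa cells, endogenous beta-catenin. Times: 24 h compound exposure, 37°C. Measured by: beta-catenin immunofluorescence imaging with DAPI.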
CHOP inh: inhibitors of CHOP induction in ER stress response; inhibition, % at 10 µM; CHO-K1 CHOP-promoter luciferase, tunicamycin-induced, 15-18 h; AID 2732; 220,000 tested, 3.8% active;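 active = compounds that reduced the stress-induced luciferase reporter signal by more than about 70% of percent inhibition, limit read from the data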
Each line names hits and unclear results; the compound was inactive in the other large screens. The list is not random: actives were taken first. Their share in the collection is about 12%.

Cc1nc2ccc(Cl)cc2nc(C)/c1=N\O	none
O=P(CCO)(c1ccccc1)c1ccccc1	none
O=C(C1CCN(c2nnc(-n3cccc3)s2)CC1)N1CCN(Cc2ccc3c(c2)OCO3)CC1	none
COc1ccc(OC)c(CNc2nc3ccccc3n2CCN2CCCCC2)c1	L major viab 67.4
Nc1c(S(=O)(=O)c2ccccc2)c2nc3ccccc3nc2n1C1CC1	none
COc1ccc([N+](=O)[O-])cc1NCc1cccc([N+](=O)[O-])c1	none
CCOc1ccc(C(=O)CCN2CCCCCC2)cc1	L major viab 100
CCOC(=O)C1(CC2CC2)CCN(Cc2ccc3cccc(F)c3n2)CC1	none (no result: MT stabilizer)
N#CN=C1CCCCCN1CC(N)=O	none
CCc1cc2c(cc3c(=O)n(CC(=O)NCCCN4CC(C)CC(C)C4)ncn32)s1 (stereo unspecified)	L major viab 84
CCOc1ccc(/C=N/NC(=O)c2ccc(Cn3cc(Br)cn3)o2)cc1	L major viab 59
Cc1ccc(/C=C2\SC(N3CCCC3)=NC2=O)cc1	none
NC(=O)C1CCN(CCC(=O)Nc2ccc3c(c2)CCC3)CC1	L major viab 80
CN(Cc1ccccc1)C(=O)c1nc2ccccn2c1CNCCOc1cccnc1	none
COc1ccc(NC(=O)CSc2ncccc2C(=O)OC(C)C)cc1OC	CHOP inh 71 (no result: bCat nuc transl)
CCN(CC)CCN1C(=O)C(O)=C(C(=O)c2ccc(C)o2)C1c1ccccn1 (stereo unspecified)	Autophagy mod active (no result: bCat nuc transl, CHOP inh)
O=C(NCCc1c[nH]c2ccccc12)C1CCC(Cn2c(=S)[nH]c3ccccc3c2=O)CC1 (stereo unspecified)	L major viab 99.6 (no result: bCat nuc transl)
CSc1ccc(S(=O)(=O)NCCOc2ccccc2C)cc1	CHOP inh 72
Cc1cc(F)ccc1S(=O)(=O)N(C(=O)c1ccncc1)c1ccc(OC(=O)c2ccncc2)cc1	none
Cc1nc([N+](=O)[O-])c(C(=O)OCc2ccc(C#N)cc2)n1C	none
CC(C(=O)Oc1ccc2c(c1)OCO2)N1C(=O)c2ccccc2C1=O (stereo unspecified)	none
COc1cc(-c2nc3ccc4ccccc4c3c3c2CCC3)ccc1O	CHOP inh 86
CCOc1ccc(NC(=O)N(C2CCCCC2)C(C)c2cccnc2)cc1 (stereo unspecified)	L major viab 87 (no result: bCat nuc transl)
COc1ccccc1-c1ccc(SCc2cccc(C)c2)nn1	L major viab 99
O=C(Nc1cc(C(F)(F)F)cc(C(F)(F)F)c1)Nc1cnn(-c2ccc([N+](=O)[O-])cc2)c1C(F)(F)F	none (no result: MT stabilizer, L major viab, Autophagy mod)
O=S(=O)(NCC1CCCO1)c1ccc(S(=O)(=O)N(Cc2ccccc2F)C2CCCCC2)cc1 (stereo unspecified)	none (no result: bCat nuc transl, CHOP inh)
CCCN1Cc2cccc(C(=O)Nc3ccc4c(c3)OCO4)c2C1=O	none
Cc1ccc(CN2CCC(c3nc4ccc(Cl)cc4[nH]3)CC2)cc1	L major viab 92
CCCn1cnc2c(cnn2-c2ccc(F)cc2)c1=O	Autophagy mod active
CSc1nc(SCC(=O)NCc2ccco2)c2c3c(sc2n1)COC(C)(C)C3	MT stabilizer 35
CCOC(=O)Nc1sc(C)c(C)c1C(N)=O	none
O=C(/C=C/c1ccc(Br)cc1)c1ccco1	L major viab 89
O=C(Cn1nnc(-c2ccccc2NC(=O)c2cccs2)n1)Nc1ccccc1	CHOP inh 80
Cc1nc2c(C)cccc2cc1C(=O)N/N=C/c1cccc([N+](=O)[O-])c1	MT stabilizer 20
CCN(CC)C(=O)C12CC3CC(CC(Br)(C3)C1)C2	none
Fc1ccccc1N1CCN(C(c2ccncc2)c2nnnn2C2CCCC2)CC1 (stereo unspecified)	none
CC(C)Oc1cc(NC(=O)CSCC(=O)Nc2cccc(C(F)(F)F)c2)c(Cl)cc1Cl	CHOP inh 100
COc1ccc(F)cc1C(=O)C1CCCN(Cc2cnc(N3CCCC3)s2)C1 (stereo unspecified)	none
Cc1ccc(NS(=O)(=O)c2ccccc2)c2c1CC(C)(C)O2	MT stabilizer 26.7
O=C(Nc1ccc(Nc2ccncc2)cc1)c1ccc(Nc2ccnc3ccc([N+](=O)[O-])cc23)cc1[N+](=O)[O-]	none (no result: MT stabilizer, L major viab, Autophagy mod)
Cc1cc(C)c2nc(SCC#N)cc(C)c2c1	none
CCOc1cccc(C(=O)NC(=S)Nc2cccnc2)c1	none
COc1ccc(/C=N/NC(=O)c2ccc(COc3ccccc3Cl)o2)cc1	none
COc1ccccc1NS(=O)(=O)c1cc(NC(=O)c2ccccc2F)ccc1N1CCOCC1	none
Oc1ccc(CN2CCN(Cc3ccccc3)CC2)c2cccnc12	L major viab 100.2 (no result: bCat nuc transl)
CCN(C(=O)CSc1nnc(-c2cccs2)o1)C1CCS(=O)(=O)C1 (stereo unspecified)	none
COc1ccc(C2=Nn3c([n+](C)c4ccccc43)SC2)cc1	L major viab 100
CCSc1nnc(NC(=O)NC(CC)(C(F)(F)F)C(F)(F)F)s1	CHOP inh 90.2
O=C(CCN1CCOCC1)c1ccccc1	L major viab 95 (no result: bCat nuc transl)
C=CCn1c(C)cc(C2=NNC(=Nc3ccc(C)cc3)SC2)c1C	none
Cc1ccc(S(=O)(=O)N(C(=O)c2ccncc2)c2ccc(OC(=O)c3ccncc3)c3ccccc23)cc1	L major viab 97.9
OCCNCCCCCOc1ccc(F)cc1	L major viab 97.1
Cc1ccccc1-n1c(O)c(/C=N/N2CCCCC2c2cccnc2)c(=O)[nH]c1=O (stereo unspecified)	none
COc1ccc(/C(C)=N/Nc2ccc(C(=O)O)cc2)cc1OC	L major viab 51
COc1ccc(N2CCN(C(c3cc4cc(C)ccc4[nH]c3=O)c3nnnn3Cc3ccccc3)CC2)cc1 (stereo unspecified)	L major viab 99 (no result: bCat nuc transl)
Cc1ccsc1C(=O)Nc1nnc(-c2ccco2)o1	L major viab 87.7 (no result: CHOP inh)
CCOC(=O)/C(C#N)=C1\Nc2ccccc2N=C1N(CC(C)C)CC(C)C	L major viab 81, CHOP inh 77
O=C(Nc1ccc(Cc2ccncc2)cc1)c1ccc(Br)o1	Autophagy mod active
COc1ccc(C(=O)Nc2oc(-c3ccccc3)c(-c3ccccc3)c2C#N)cc1	L major viab 86.3
Cc1cc(Cl)cc(Cl)c1OCCCCN(C)C	L major viab 86
Cc1ccc[n+](CC(=O)/C=C2\N(C)c3ccccc3C2(C)C)c1	none
COc1ccc(CCNC(=O)c2cccs2)cc1OC	none
